Measured values of several laboratories.
Target: Cyclin-dependent kinase-like 2 (CDKL2, Homo sapiens, UniProt Q92772)
Sequence (Q92772 1-493, as in one of the studies): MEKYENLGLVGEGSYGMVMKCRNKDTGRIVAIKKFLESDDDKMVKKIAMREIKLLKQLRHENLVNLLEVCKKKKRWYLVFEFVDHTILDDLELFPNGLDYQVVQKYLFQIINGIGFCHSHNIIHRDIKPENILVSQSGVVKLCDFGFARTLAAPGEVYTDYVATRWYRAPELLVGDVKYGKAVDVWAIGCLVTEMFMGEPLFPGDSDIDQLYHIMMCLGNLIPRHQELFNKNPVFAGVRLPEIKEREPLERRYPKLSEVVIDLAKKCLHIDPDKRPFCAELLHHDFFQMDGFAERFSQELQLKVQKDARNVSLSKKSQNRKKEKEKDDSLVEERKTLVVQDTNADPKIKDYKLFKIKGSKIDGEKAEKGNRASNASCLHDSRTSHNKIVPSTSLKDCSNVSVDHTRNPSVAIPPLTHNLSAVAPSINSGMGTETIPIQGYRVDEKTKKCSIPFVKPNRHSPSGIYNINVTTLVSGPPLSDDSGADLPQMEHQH

O=C(c1ccc(Nc2nccc(-c3cc4ccccc4s3)n2)cc1)N1CCC(N2CCCC2)CC1
remaining binding (binding, competition with immobilised ligand; 1 µM): 8.8%

O=C(Nc1c[nH]nc1C(=O)NC1CCNCC1)c1cc(F)cc(F)c1
remaining binding (binding, competition with immobilised ligand; 1 µM): 89%

O=C(NCCCN1CCOCC1)c1ccc(Nc2ncc(Cl)c(-c3ccc(Cl)s3)n2)cc1
remaining binding (binding, competition with immobilised ligand; 1 µM): 19%

CN(C)c1ncc(F)c(-c2cnn3ncccc23)n1
remaining binding (binding; 1 µM): 89%

C[C@H](c1ccnc(Nc2nc3ccc(-c4cc(N(C)C)ncn4)cc3[nH]2)c1)N1CCN(C(=O)CC(F)(F)F)CC1
remaining binding (binding, competition with immobilised ligand; 0.1 µM): 100%

O=C(c1ccc(Nc2ncc(Cl)c(-c3ccc(Cl)s3)n2)cc1)N1CCC(N2CCCC2)CC1
remaining binding (binding, competition with immobilised ligand; 1 µM): 2.3%

CS(=O)(=O)N1CCCC(NC(=O)[C@H](CCC2CCCCC2)NC(=O)c2ccc(CNc3ncnc4c3nnn4-c3ccccc3)cc2)C1 (stereo partly shown)
remaining binding (cell-free assay, competition with immobilised ligand; 0.1 µM): 100%

CN(C)c1nccc(-c2cnn3ncccc23)n1
remaining binding (binding; 1 µM): 100%

C[C@@H](c1ccc(-n2cnc3c(N)ncnc32)cc1)N1CCc2nn(C)c(Cc3ccccc3)c2C1=O
remaining binding (binding, competition with immobilised ligand; 0.1 µM): 67%

COc1ccnn2ncc(-c3ccnc(N(C)C)n3)c12
remaining binding (binding; 1 µM): 91%

COc1cnc(Nc2cccc(S(N)(=O)=O)c2)nc1N1CCN(c2ccccc2)CC1
remaining binding (binding, competition with immobilised ligand; 1 µM): 100%

CCN1CCN(Cc2ccc(C(=O)Nc3ccc(C)c(Oc4ccc5c(c4)CC(=O)N5)c3)cc2C(F)(F)F)CC1
remaining binding (binding, competition with immobilised ligand; 1 µM): 75%

CS(=O)(=O)N1CCCC(NC(=O)[C@H](CCC2CCCCC2)NC(=O)c2ccc(CNC(=O)c3cnc4ccccn34)cc2)C1 (stereo partly shown)
remaining binding (cell-free assay, competition with immobilised ligand; 0.1 µM): 85%

CN(C)c1nccc(-c2cnc3ncccn23)n1
remaining binding (binding; 1 µM): 100%

Cc1nc(Cc2cccc(C(F)(F)F)c2)sc1-c1ccc(C(N)=O)nc1
remaining binding (binding, competition with immobilised ligand; 1 µM): 92%

C[C@H]1CCN(c2nccc(-c3cnn4ncccc34)n2)C1
remaining binding (binding; 1 µM): 100%

CN(c1ccnc(CNc2nc(Nc3ccc4c(c3)CC(=O)N4)ncc2C(F)(F)F)n1)S(C)(=O)=O
remaining binding (cell-free assay, competition with immobilised ligand; 1 µM): 84%

N[C@H]1CCN(c2nccc(-c3cnn4ncccc34)n2)C1
remaining binding (binding; 1 µM): 99%

Cn1cc(Cl)c2c(Oc3c(F)cc(Nc4cc(Cl)nc(N)n4)cc3F)ccnc21
remaining binding (cell-free assay, competition with immobilised ligand; 0.1 µM): 100%

Nc1ncc2c(n1)-c1c([nH]c3ccc(C#CC4CC4)cc13)CCCC2
remaining binding (binding, competition with immobilised ligand; 1 µM): 96%

Cc1nc(C2CCN(C(=O)c3ccc(OC(F)(F)F)cc3N)CC2)c2ncc(N3CCN(C)CC3)cc2n1
remaining binding (cell-free assay, competition with immobilised ligand; 1 µM): 100%

CN(CCCC(F)(F)F)c1nccc(-c2cnn3ncccc23)n1
remaining binding (binding; 1 µM): 100%
